# Most compounds without a hit are left out; they make up all but 2.1% or so of the library.
# GSK3B inh: inhibitors of human GSK3beta kinase; P49841; GST-GSK3beta kinase, ADP-Glo luminescence, 60 min; stronger effect = lower value; activity score (negative = inhibition), % at 10 µM; 300,000 tested, 0.038% active; AID 2097;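 active means more than half of replicate wells score below -50%, meaning over 50% inhibition versus plate controls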;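 further: 0% = median DMSO wells and -100% = median GW8510 positive control wells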
#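 Assay system: GST-tagged human GSK3beta kinase, cell-free; Input: 1.6 ng GSK3beta; Medium: Tris/MgCl2 kinase buffer; Timing: 60 min enzyme reaction, room temperature; Signal: ADP-Glo luminescence quantifying ADP generated by kinase; Evaluation: score relative to plate controls; Benchmarks: DMSO neutral wells and GW8510 at 20 µM as positive.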
# STK33 inh: blocks human STK33 kinase activity; Q9BYT3; purified STK33, MBP phosphorylation, ADP-Glo luminescence; inhibition, % at 10 µM; 320,000 tested, 0.073% active; AID 2661;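 active means inhibition at or above 25%, using the most active replicate where run in duplicate; inactive means inhibition below 25%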
# Target sequence (Q9BYT3 whole entry, looked up): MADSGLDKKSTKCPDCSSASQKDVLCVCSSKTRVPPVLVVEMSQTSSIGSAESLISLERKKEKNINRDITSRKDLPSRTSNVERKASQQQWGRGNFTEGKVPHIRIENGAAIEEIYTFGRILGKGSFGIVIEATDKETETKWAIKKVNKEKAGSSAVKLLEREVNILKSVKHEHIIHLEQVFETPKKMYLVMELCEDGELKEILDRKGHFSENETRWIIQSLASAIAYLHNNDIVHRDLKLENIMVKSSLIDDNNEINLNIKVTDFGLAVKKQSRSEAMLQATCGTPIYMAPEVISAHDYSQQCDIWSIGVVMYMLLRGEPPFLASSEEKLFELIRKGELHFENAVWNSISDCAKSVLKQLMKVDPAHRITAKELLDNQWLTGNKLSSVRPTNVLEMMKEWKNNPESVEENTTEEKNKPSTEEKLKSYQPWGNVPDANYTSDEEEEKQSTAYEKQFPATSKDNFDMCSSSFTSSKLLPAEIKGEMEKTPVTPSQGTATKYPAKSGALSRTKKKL
# MEKK3 PB1 HTS: modulators (inhibitors or enhancers) of MEK5 binding to human MEKK3 PB1 domain | bead-based flow cytometry, Alexa488-MEK5 binding to MEKK3; actives lie on both sides; 0 = blocked by unlabeled MEK5, 100 = vehicle | binding response (% of control), % at 10 µM | 290,000 tested, 1.4% active | Q99759;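 active means binding response more than 3 SD above or below the average of its plate-row segment, actives on both sides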;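 further: Alexa488 bead fluorescence after subtracting the streptavidin-only scavenger bead signal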
# GSK3 alpha inh: human GSK-3 alpha kinase inhibition | ADP-Glo luminescence, 60 min | P49840 | AID 2650 | inhibition, % at 10 µM | 320,000 tested, 0.1% active;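 active means more than half of replicates show inhibition above 20%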;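 further: GST-tagged GSK-3 alpha with peptide substrate and 25 µM ATP; 0% = DMSO neutral wells and 100% = GW8510 positive control wells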
# MEKK2 WT-MEK5: raises or lowers MEK5 binding to wildtype human MEKK2 PB1 domain; Q9Y2U5; bead flow cytometry, Alexa488-MEK5 binding to MEKK2 WT; actives lie on both sides; binding response (% of control), % at 10 µM; 290,000 tested, 1.1% active; in the data active means binding response below about 67% or above about 130%
# MEKK2 mut-MEK5: signal of MEK5 binding to mutant human MEKK2 PB1 domain; bead flow cytometry, Alexa488-MEK5 binding to MEKK2 mutant; percent response, % at 10 µM; 290,000 tested, 0.35% active; in the data active means percent response above about 24%, passing the limit was not always enough
# MEKK2wt confirm: raises or lowers MEK5 binding to wildtype human MEKK2, retest; 5,900 tested, 2.4% active; bead flow cytometry, Alexa488-MEK5 binding to MEKK2 WT; actives lie on both sides; binding response (% of control), % at 10 µM; shares compounds with MEKK3 PB1 HTS; AID 1892; in the data active means binding response below about 16% or above about 210%; inactive means in between
# MEKK2mut confirm: signal of MEK5 binding to mutant human MEKK2, retest; 5,900 tested, 2% active; bead flow cytometry, Alexa488-MEK5 binding to MEKK2 mutant; percent response, % at 10 µM; shares compounds with MEKK3 PB1 HTS; in the data active means percent response mostly above about 71%, no sharp cut-off; inactive means mostly below about 38%;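 further: higher means compound restores mutant binding toward wildtype level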
# MEKK3-MEK5 inh: confirmation of inhibitors of MEK5 binding to human MEKK3; shares compounds with MEKK3 PB1 HTS; bead flow cytometry, Alexa488-MEK5 binding to MEKK3; stronger effect = lower value; binding response (% of control), % at 10 µM; 5,900 tested, 1.8% active; AID 1894;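 active means binding response below 72% of control, or above a set upper limit, though filed actives all read lower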;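 further: 100% = DMSO only wells and 0% = binding blocked by excess unlabeled MEK5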
# Starred values were filed as active, the others as inactive; nt = no result shown; [ ] = remark or other dose.
SMILES,GSK3B inh,STK33 inh,MEKK3 PB1 HTS,GSK3 alpha inh,MEKK2 WT-MEK5,MEKK2 mut-MEK5,MEKK2wt confirm,MEKK2mut confirm,MEKK3-MEK5 inh
Fc1cnc(N2CCOCC2)nc1N1CCOCC1,-2,0,100,0,99,0,nt,nt,nt
Cc1cc(C)c2sc(N(CCCN(C)C)C(=O)c3ccc(Br)s3)nc2c1,0,-1,114,-1,189*,28,204,54,111
Cc1ccc(/C=N/NC(=O)c2ccoc2C)o1,-8,0,130*,3,110,1,106,7,108
O=[N+]([O-])c1c(Nc2ccc(O)cc2)cc(N2CCOCC2)c2nonc12,-2,0,107,25,96,0,nt,nt,nt
NC(=O)COC(=O)c1cc(-c2cccs2)nn1-c1ccccc1,2,-2,136*,0,115,0,101,4,100
Cc1onc(-c2ccccc2)c1C(=O)NCc1ccc2c(c1)OCO2,3,-1,102,0,-6.0*[inhibitor],1,105,2,104
CCN1CCN(Cc2ccc(NC(=O)c3ccc(C)c(NC(=O)c4nccn4C)c3)cc2C(F)(F)F)CC1,3,0,94,1,104,3,nt,nt,nt
COc1cc(C(=O)Nc2ccc3c(c2)Cc2ccccc2-3)cc(OC)c1OC,-1,-2,135*,nt,105,-2,105,1,100
N#C/C(=C\c1ccc(-c2ccc(F)cc2)o1)C(=O)Nc1nc(-c2cccs2)cs1,1,-1,99,-2,92,5,nt,nt,nt
COc1ccc(CNCc2cn(-c3cccc(F)c3)nc2-c2ccc(C)o2)cc1,2,-1,101,-3,168*,26,172,31,109
CN(C)CCN(C(=O)c1ccc(S(=O)(=O)N2CCCC2)cc1)c1nc2ccc(Br)cc2s1,-7,-1,107,-3,138*,18,177,50,109
Cc1onc(-c2ccccc2Cl)c1C(=O)N1CCN=C1SCc1cccnc1,0,-1,102,2,103,3,nt,nt,nt
N#Cc1ccc(COn2nnc3ccccc32)cc1,1,-1,101,-2,96,-1,nt,nt,nt
CN(CCn1ccnc1)Cc1cn(Cc2ccccc2)nc1-c1ccc2c(c1)OCO2,0,-1,93,-1,100,-2,nt,nt,nt
C[C@]12CCC3C(CC[C@H]4CCCC[C@]34C)C1CC[C@@]2(O)CNCCO (stereo not given in full),0,0,105,7,139*,27*,130,20,107
Cc1cc(N/N=C/c2ccc(O)cc2)c2cccc(C)c2n1,-7,4,110,11,209*,29*,134,21,107
Cc1cccc(NC(=O)Cn2c([N+](=O)[O-])cnc2C)c1C,2,0,136*,-2,112,1,104,0,104
O=c1c2cc(Cl)ccc2[nH]c(=S)n1Cc1ccccn1,3,-1,151*,-3,103,0,106,-2,102
CCOc1cc(CNCCCN2CCOCC2)ccc1OCC(=O)Nc1cccc2ccccc12,-2,1,106,2,141*,18,115,-1,99
Cn1cc(Br)c(-c2cccc(N3C(=O)CCCC3=O)c2)n1,-3,0,85,1,82,-21,nt,nt,nt
Cc1ccccc1-c1nc(CN2CCC(C(=O)NCCCN3CCOCC3)CC2)c(C)o1,-2,1,102,1,130,14,nt,nt,nt
COc1ccc(N(CC(=O)Nc2ccccc2C(N)=O)S(=O)(=O)c2ccc(C)c([N+](=O)[O-])c2)cc1,1,nt,73,-2,73,-3,nt,nt,nt
Cc1ccc(/C=C/C(=O)Nc2cc(S(=O)(=O)N3CCOCC3)ccc2N2CCOCC2)cc1,nt,0,nt,-1,nt,nt,nt,nt,nt
O=C(NC(=S)Nc1ccc2[nH]c(=O)[nH]c2c1)c1ccccc1F,3,1,101,-1,105,2,nt,nt,nt
Cc1sc2ncnc(OCC(=O)N3CC(=O)Nc4ccccc43)c2c1C,0,0,42*[inhibitor],0,46*[inhibitor],-18,100,6,104
CCN(CC)CCN1C(=O)c2oc3ccccc3c(=O)c2C1c1ccc(C)cc1 (stereo not given),-5,0,99,-1,103,4,nt,nt,nt
CC(C)(C)c1ccc(NC(=O)Nc2ccc(F)cc2)cc1,2,-3,130*,1,128,2,109,7,106
FC(F)(F)c1nnc2ccc(Sc3ccccn3)nn12,-1,2,1.0*[inhibitor],-3,nt,-28,95,-8,95
S=C(Nc1ccc(Br)cc1)N1CCCC1,0,-2,131*,-2,113,0,102,-4,102
